Values after ≈ are worked out from the molar mass of the structure shown.
Assays:
Pseudomonas aeruginosa [1] = experiment: Antimicrobial activity against Pseudomonas aeruginosa at 4 ug/ml after 24 hrs by agar diffusion technique; format: functional; conditions: read-out: DIZ
Outline: (§1)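 Strains came from a university microbiology department. Inocula were 10⁶ CFU/mL. Mueller-Hinton agar was seeded with culture, poured 3–4 mm thick, and 10 mm cups were bored. Compounds were dissolved in DMF (10 mg/mL stock), diluted, and the solution was placed in the cups. Plates were incubated at 37 °C overnight. Inhibition zone diameter (mm) was read at 24 h.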

Pseudomonas aeruginosa [2] = experiment: Antimicrobial activity against Pseudomonas aeruginosa at 16 ug/ml after 24 hrs by agar diffusion technique; format: functional; conditions: read-out: DIZ; outline: as §1
Pseudomonas aeruginosa [3] = experiment: Antimicrobial activity against Pseudomonas aeruginosa at 64 ug/ml after 24 hrs by agar diffusion technique; format: functional; conditions: read-out: DIZ; outline: as §1
Pseudomonas aeruginosa [4] = experiment: Antimicrobial activity against Pseudomonas aeruginosa at 128 ug/ml after 24 hrs by agar diffusion technique; format: functional; conditions: read-out: DIZ; outline: as §1
Pseudomonas aeruginosa [5] = experiment: Antimicrobial activity against Pseudomonas aeruginosa at 512 ug/ml after 24 hrs by agar diffusion technique; format: functional; conditions: read-out: DIZ; outline: as §1
Escherichia coli [6] = experiment: Antimicrobial activity against Escherichia coli at 4 ug/ml after 24 hrs by agar diffusion technique; format: functional; conditions: read-out: DIZ; outline: as §1
Escherichia coli [7] = experiment: Antimicrobial activity against Escherichia coli at 16 ug/ml after 24 hrs by agar diffusion technique; format: functional; conditions: read-out: DIZ; outline: as §1
Escherichia coli [8] = experiment: Antimicrobial activity against Escherichia coli at 64 ug/ml after 24 hrs by agar diffusion technique; format: functional; conditions: read-out: DIZ; outline: as §1
Escherichia coli [9] = experiment: Antimicrobial activity against Escherichia coli at 128 ug/ml after 24 hrs by agar diffusion technique; format: functional; conditions: read-out: DIZ; outline: as §1
Escherichia coli [10] = experiment: Antimicrobial activity against Escherichia coli at 512 ug/ml after 24 hrs by agar diffusion technique; format: functional; conditions: read-out: DIZ; outline: as §1
Klebsiella pneumoniae [11] = experiment: Antimicrobial activity against Klebsiella pneumoniae at 4 ug/ml after 24 hrs by agar diffusion technique; format: functional; conditions: read-out: DIZ; outline: as §1
Klebsiella pneumoniae [12] = experiment: Antimicrobial activity against Klebsiella pneumoniae at 16 ug/ml after 24 hrs by agar diffusion technique; format: functional; conditions: read-out: DIZ; outline: as §1
Klebsiella pneumoniae [13] = experiment: Antimicrobial activity against Klebsiella pneumoniae at 64 ug/ml after 24 hrs by agar diffusion technique; format: functional; conditions: read-out: DIZ; outline: as §1
Klebsiella pneumoniae [14] = experiment: Antimicrobial activity against Klebsiella pneumoniae at 128 ug/ml after 24 hrs by agar diffusion technique; format: functional; conditions: read-out: DIZ; outline: as §1
Klebsiella pneumoniae [15] = experiment: Antimicrobial activity against Klebsiella pneumoniae at 512 ug/ml after 24 hrs by agar diffusion technique; format: functional; conditions: read-out: DIZ; outline: as §1
Staphylococcus aureus [16] = experiment: Antimicrobial activity against Staphylococcus aureus at 4 ug/ml after 24 hrs by agar diffusion technique; format: functional; conditions: read-out: DIZ; outline: as §1
Staphylococcus aureus [17] = experiment: Antimicrobial activity against Staphylococcus aureus at 16 ug/ml after 24 hrs by agar diffusion technique; format: functional; conditions: read-out: DIZ; outline: as §1
Staphylococcus aureus [18] = experiment: Antimicrobial activity against Staphylococcus aureus at 64 ug/ml after 24 hrs by agar diffusion technique; format: functional; conditions: read-out: DIZ; outline: as §1
Staphylococcus aureus [19] = experiment: Antimicrobial activity against Staphylococcus aureus at 128 ug/ml after 24 hrs by agar diffusion technique; format: functional; conditions: read-out: DIZ; outline: as §1
Staphylococcus aureus [20] = experiment: Antimicrobial activity against Staphylococcus aureus at 512 ug/ml after 24 hrs by agar diffusion technique; format: functional; conditions: read-out: DIZ; outline: as §1
Pseudomonas aeruginosa [21] = experiment: Antimicrobial activity against Pseudomonas aeruginosa after 24 hrs by agar diffusion technique; format: functional; conditions: for MIC: Pseudomonas aeruginosa, 24 h
Outline: (§2)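 Agar cup diffusion on Mueller-Hinton agar seeded from 10⁶ CFU/mL suspensions, with 10 mm cups in a 3–4 mm layer. Compounds were in DMF (10 mg/mL stock) at several concentrations. Plates were incubated at 37 °C and zones measured after 24 h. MIC was taken as the intercept of the plot of log concentration against inhibition zone diameter.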

Escherichia coli [22] = experiment: Antimicrobial activity against Escherichia coli after 24 hrs by agar diffusion technique; format: functional; conditions: for MIC: Escherichia coli, 24 h; outline: as §2
Klebsiella pneumoniae [23] = experiment: Antimicrobial activity against Klebsiella pneumoniae after 24 hrs by agar diffusion technique; format: functional; conditions: for MIC: Klebsiella pneumoniae, 24 h; outline: as §2
Staphylococcus aureus [24] = experiment: Antimicrobial activity against Staphylococcus aureus after 24 hrs by agar diffusion technique; format: functional; conditions: for MIC: Staphylococcus aureus, 24 h; outline: as §2
[25] = Octanol-phosphate buffer partition coefficient, log D at pH 7.4 by spectrophotometry; format: physicochemical
Outline: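 Shake-flask method. A 0.2 mg/mL stock was diluted into pH 7.4 phosphate buffer and mixed with an equal volume of n-octanol, phases mutually presaturated and protected from light. Samples were vortexed 3 min, then shaken 5 h at 25 °C. Both phases were assayed by UV at 270–280 nm. D is the molar concentration ratio, octanol to aqueous.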

Compound | zone of inhibition at 4 µg/mL (Pseudomonas aeruginosa [1]) [mm] | zone of inhibition at 16 µg/mL (Pseudomonas aeruginosa [2]) [mm] | zone of inhibition at 64 µg/mL (Pseudomonas aeruginosa [3]) [mm] | zone of inhibition at 128 µg/mL (Pseudomonas aeruginosa [4]) [mm] | zone of inhibition at 512 µg/mL (Pseudomonas aeruginosa [5]) [mm] | zone of inhibition at 4 µg/mL (Escherichia coli [6]) [mm] | zone of inhibition at 16 µg/mL (Escherichia coli [7]) [mm] | zone of inhibition at 64 µg/mL (Escherichia coli [8]) [mm] | zone of inhibition at 128 µg/mL (Escherichia coli [9]) [mm] | zone of inhibition at 512 µg/mL (Escherichia coli [10]) [mm] | zone of inhibition at 4 µg/mL (Klebsiella pneumoniae [11]) [mm] | zone of inhibition at 16 µg/mL (Klebsiella pneumoniae [12]) [mm] | zone of inhibition at 64 µg/mL (Klebsiella pneumoniae [13]) [mm] | zone of inhibition at 128 µg/mL (Klebsiella pneumoniae [14]) [mm] | zone of inhibition at 512 µg/mL (Klebsiella pneumoniae [15]) [mm] | zone of inhibition at 4 µg/mL (Staphylococcus aureus [16]) [mm] | zone of inhibition at 16 µg/mL (Staphylococcus aureus [17]) [mm] | zone of inhibition at 64 µg/mL (Staphylococcus aureus [18]) [mm] | zone of inhibition at 128 µg/mL (Staphylococcus aureus [19]) [mm] | zone of inhibition at 512 µg/mL (Staphylococcus aureus [20]) [mm] | other results
CCn1cc(C(=O)O)c(=O)c2cc(F)c(N3CCN(CN4N=C(C)CC4=O)CC3)cc21 | 0 | 3 | 3 | 7 | 18 | 8 | 8 | 10 | 10 | 10 | 0 | 2 | 3 | 6 | 11 | 0 | 0 | 7 | 3 | 3 | logMIC (Pseudomonas aeruginosa [21]): 0.95; MIC (Pseudomonas aeruginosa [21]): 9 µg/mL (≈ 21 µM); logMIC (Escherichia coli [22]): 0; MIC (Escherichia coli [22]): < 1 µg/mL; logMIC (Klebsiella pneumoniae [23]): 0.9; MIC (Klebsiella pneumoniae [23]): 8 µg/mL (≈ 18.6 µM); logMIC (Staphylococcus aureus [24]): 1; MIC (Staphylococcus aureus [24]): 10 µg/mL (≈ 23.3 µM); logD [25]: -0.85
CCn1cc(C(=O)O)c(=O)c2cc(F)c(N3CCN(CN4CCOCC4)CC3)cc21 | 0 | 0 | 3 | 3 | 15 | 0 | 0 | 0 | 0 | 30 | 0 | 0 | 0 | 0 | 20 | 5 | 7 | 7 | 8 | 10 | logMIC (Pseudomonas aeruginosa [21]): 1.2; MIC (Pseudomonas aeruginosa [21]): 16 µg/mL (≈ 38.2 µM); logMIC (Escherichia coli [22]): 2.11; MIC (Escherichia coli [22]): 128 µg/mL (≈ 306 µM); logMIC (Klebsiella pneumoniae [23]): 2.11; MIC (Klebsiella pneumoniae [23]): 128 µg/mL (≈ 306 µM); logMIC (Staphylococcus aureus [24]): 0; MIC (Staphylococcus aureus [24]): < 1 µg/mL; logD [25]: -0.043
CCn1cc(C(=O)O)c(=O)c2cc(F)c(N3CCN(C=O)CC3)cc21 [4-N-FORMYL-1-PIPERAZINYL-NORFLOXACIN] | 0 | 2 | 7 | 13 | 13 | 2 | 2 | 2 | 4 | 13 | 0 | 0 | 0 | 0 | 8 | 7 | 8 | 8 | 15 | 12 | logMIC (Pseudomonas aeruginosa [21]): 0.78; MIC (Pseudomonas aeruginosa [21]): 6 µg/mL (≈ 17.3 µM); logMIC (Escherichia coli [22]): 1.04; MIC (Escherichia coli [22]): 11 µg/mL (≈ 31.7 µM); logMIC (Klebsiella pneumoniae [23]): 2.11; MIC (Klebsiella pneumoniae [23]): 128 µg/mL (≈ 369 µM); logMIC (Staphylococcus aureus [24]): 0; MIC (Staphylococcus aureus [24]): < 1 µg/mL; logD [25]: 0.087

Source: ChEMBL document CHEMBL1137764, “Design, synthesis, antibacterial activity and physicochemical parameters of novel N-4-piperazinyl derivatives of norfloxacin” (Bioorg Med Chem, 2009)
